Experiments:
[1] = melting temperature; fluorescence melt of hairpins on a sequencing array, two-state fit, raised by 9.35 °C to match UV melts; details: sodium 0.088 M
How it was run: (§1)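 Two-state fits, bootstrapped, provided melting temperature and folding enthalpy from Cy3 fluorescence normalised to pre-quench Cy3 and to control constructs. Library hairpins with annealed Cy3 and quencher oligos were imaged on a sequenced MiSeq flow cell in 50 mM Na-HEPES pH 8.0, 25 mM NaCl, at 2.5 °C intervals up to 60 °C. Four replicates were combined with inverse-variance weighting. A 9.35 °C upward shift was applied to fitted temperatures to match UV melts.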

[2] = folding enthalpy; higher = less favourable; fluorescence melt of hairpins on a sequencing array, two-state fit; details: sodium 0.088 M
How it was run: as §1

Sequence	Tm [1] [°C]	folding enthalpy [2] [kcal/mol]
GGGACTCGAAAGAGCCC (((.(((....))))))	54.9	-28.8
GGGACTGGAAACAATCCC ((((.((....)).))))	37.9	-27.6
GGGACTGGAAACGGTTCC ((.((.(....).)).))	42	-18.9
GGGAGACGAAAGTCGCCC (((.(((....))).)))	66	-33
GGGAGCGAAAGCTAACCC ((((((....)))..)))	45	-16.1
GGGAGCGAAAGCTTCCCC ((((((....)))..)))	61	-12.9
GGGAGCGGAAACGCCCCC (((.(((....))).)))	61.4	-27.4
GGGAGCGGAAACGCTCTC (.(((((....))))).)	58.4	-14.5
GGGAGGACGAAAGTCCCC (((..(((....))))))	53.1	-11.6
GGGAGTCCGAAAGGACCC (((..(((....))))))	53.6	-14
GGGAGTCGAAAGACGCCC (((.(((....))).)))	64.3	-30
GGGAGTGGAAACGCTCTC (.(((.(....).))).)	39.7	-17.8
GGGAGTGGAAACGCTTCC ((.((.(....).)).))	39	-20.7
GGGATAGAAATATCCC ((((((....))))))	51.1	-30.3
GGGATAGGAAACTATCTC (.(((((....))))).)	39.8	-25.3
GGGATCCGAAAGGACCC (((.(((....))))))	55.7	-36.5
GGGATCGAAAGATACCCC ((((((....)))..)))	51.6	-18.1
GGGATCGAAAGATGCCCC ((((((....)))..)))	49.2	-15
GGGATCGAAAGATGTCCC ((((((....)))..)))	35.9	-17.3
GGGATCGGAAACGACCCC (((.(((....))).)))	52.4	-37.5
GGGATCGGAAACGGTCTC (.((.((....)).)).)	39.6	-22.1
GGGATGACGAAAGTCCCC (((..(((....))))))	42.9	-18.4
GGGATGGGAAACCATCCC (((((((....)))))))	67.4	-41.5

Sequence	Tm [1] [°C]	folding enthalpy [2] [kcal/mol]
GGGATGGGAAACTGTCCC ((((..(....)..))))	43.5	-31.3
GGGATTCGAAAGAACCCC (((.(((....))).)))	49.9	-34
GGGATTGGAAACAATCCC (((((((....)))))))	60.5	-41.9
GGGATTGGAAACAGTCTC (.((.((....)).)).)	27.7	-13
GGGATTGGAAACGATTCC ((.((.(....).)).))	36.9	-21
GGGCAACGAAAGTTCCCC (((.(((....))).)))	47.2	-20.2
GGGCAAGAAATTGCCC ((((((....))))))	63.6	-33.9
GGGCAGCCGAAAGGCCCC (((..(((....))))))	48.1	-15.1
GGGCAGCGAAAGCTACCC (((.(((....))).)))	57.1	-31.2
GGGCATCGAAAGATCCC (((.(((....))))))	50.4	-30.4
GGGCATGGAAACACGCCC ((((.((....)).))))	51.8	-45.3
GGGCATGGAAACGTGTCC ((.((.(....).)).))	45	-29
GGGCCAGGAAACCGACCC (((.(.(....).).)))	34.6	-20.9
GGGCCCGAAAGGGCACCC ((((((....)))..)))	65	-9.72
GGGCCCGCGAAAGCGCCC (((..(((....))))))	55.8	-15.6
GGGCCCGGAAACGGGCTC (.(((((....))))).)	68	-12.2
GGGCCGACGAAAGTCCCC (((..(((....))))))	43.8	-12
GGGCCGCCGAAAGGCCCC (((..(((....))))))	64.1	-13.6
GGGCCTGGAAACAGACCC (((.(((....))).)))	50.9	-38.6
GGGCCTGGAAACAGGTCC ((.((((....)))).))	65	-36.4
GGGCCTGGAAACGGGCTC (.(((.(....).))).)	50.2	-24
GGGCGACGAAAGTCCCC (((.(((....))))))	55.4	-27.5
GGGCGAGGAAACTCGCTC (.(((((....))))).)	58.1	-15.8

Sequence	Tm [1] [°C]	folding enthalpy [2] [kcal/mol]
GGGCGAGGAAACTTGCCC ((((.((....)).))))	59.1	-45.6
GGGCGCCGAAAGGCACCC (((.(((....))).)))	67.5	-22.8
GGGCGCGAAAGCGAACCC ((((((....)))..)))	59.3	-14
GGGCGCGAAAGCGCTCCC ((((((....)))..)))	53.6	-9.05
GGGCGGGCGAAAGCCCCC (((..(((....))))))	51.2	-11.5
GGGCGTCGAAAGACACCC (((.(((....))).)))	58.9	-43.8
GGGCGTCGAAAGACTCCC (((.(((....))).)))	53.9	-38.3
GGGCGTGGAAACGTGCCC ((((..(....)..))))	54.4	-41.4
GGGCTAACGAAAGTTCCC (((..(((....))))))	34.9	-16.7
GGGCTACGAAAGTACCCC (((.(((....))).)))	49.4	-17.5
GGGCTATCGAAAGATCCC (((..(((....))))))	31.9	-22
GGGCTCCGAAAGGACCC (((.(((....))))))	57.4	-30.1
GGGCTCGAAAGAGACCCC ((((((....)))..)))	63.8	-12.7
GGGCTCGAAAGAGATCCC ((((((....)))..)))	47.8	-18.9
GGGCTCGAAAGAGGGCCC ((((((....)))..)))	54.6	-39.4
GGGCTCGAAAGAGGTCCC ((((((....)))..)))	48.2	-17.1
GGGCTCGAAAGAGTCCC ((((((....))).)))	63.1	-26.1
GGGCTCGCGAAAGCGCCC (((..(((....))))))	56.5	-15.7
GGGCTCGGAAACGAGCTC (.(((((....))))).)	62.9	-15
GGGCTTGGAAACAAACCC (((.(((....))).)))	43.8	-32.8
GGGCTTGGAAACAAGCTC (.(((((....))))).)	54.9	-31.2
GGGCTTGGAAACAGGCCC ((((.((....)).))))	59.1	-43.9
GGGGAACCGAAAGGTCCC (((..(((....))))))	55.6	-17.3

Sequence	Tm [1] [°C]	folding enthalpy [2] [kcal/mol]
GGGGAAGGAAACTTCCTC (.(((((....))))).)	46.8	-21.6
GGGGAAGGAAACTTTCCC (((.(((....))).)))	48.3	-29
GGGGACGAAAGTCACCCC ((((((....)))..)))	63.3	-12.7
GGGGACGAAAGTCCGCCC ((((((....)))..)))	52.2	-11.5
GGGGACGAAAGTCTACCC ((((((....)))..)))	47.2	-17.9
GGGGAGCGAAAGCTGCCC (((.(((....))).)))	68.8	-23.8
GGGGAGCGAAAGCTTCCC (((.(((....))).)))	68.2	-36.5
GGGGATACGAAAGTACCC (((..(((....))))))	49.2	-24.2
GGGGATCCGAAAGGACCC (((..(((....))))))	53.9	-36.7
GGGGATGGAAACATCCTC (.(((((....))))).)	52.4	-24.4
GGGGATGGAAACATCTCC ((.((((....)))).))	50.3	-32.1
GGGGATGGAAACGTCCCC (((((.(....).)))))	56.1	-48.9
GGGGCACCGAAAGGTCCC (((..(((....))))))	53.1	-25.9
GGGGCAGGAAACCGCCCC (((((.(....).)))))	63.8	-30.3
GGGGCATCGAAAGATCCC (((..(((....))))))	48.4	-21.9
GGGGCCGAAAGGCGACCC ((((((....)))..)))	55.9	-15.9
GGGGCCGAAAGGCGTCCC ((((((....)))..)))	53.5	-13.5
GGGGCCGAAAGGCTCCCC ((((((....)))..)))	65	-11.7
GGGGCCGAAAGGCTTCCC ((((((....)))..)))	46.4	-13.5
GGGGCCGGAAACGACCCC ((((.((....)).))))	59.2	-44.1
GGGGCGCCGAAAGGCCCC (((..(((....))))))	66.1	-15
GGGGCTTCGAAAGAACCC (((..(((....))))))	49.1	-20.4

Source: the array DNA melting data of Ke et al. (doi:10.1101/2024.01.08.574731)
